Reference: ChEMBL document CHEMBL4007422 (J Med Chem, 2017)
pIC50: −log10 of the molar value. Activity calls are given as the source filed them. The rule behind the calls is not given here.

Columns and labels:
Cytochrome P450 3A4 = Cytochrome P450 3A4 (Homo sapiens, UniProt P08684); test: Induction of CYP3A4 activity in human hepatocytes at 0.01 to 1 uM preincubated for 3 days followed by substrate addition measured after 30 mins; type: ADME, cell-based; settings: 0.5 h
Procedure, shortened: (§1)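 Plateable human hepatocytes exposed to 0.01, 0.1 and 1.0 μM. CYP1A2, CYP2B6 and CYP3A4 induction read as both mRNA expression and enzyme activity.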

[1] = Clearance in Wistar rat at 10 mg/kg, iv by LC-MS/MS analysis; type: ADME, organism-based; settings: in vivo
[2] = target: Voltage-gated inwardly rectifying potassium channel KCNH2 (Homo sapiens, UniProt Q12809); test: Inhibition of astemizole binding to human ERG
Chain of Voltage-gated inwardly rectifying potassium channel KCNH2 (Q12809 whole entry): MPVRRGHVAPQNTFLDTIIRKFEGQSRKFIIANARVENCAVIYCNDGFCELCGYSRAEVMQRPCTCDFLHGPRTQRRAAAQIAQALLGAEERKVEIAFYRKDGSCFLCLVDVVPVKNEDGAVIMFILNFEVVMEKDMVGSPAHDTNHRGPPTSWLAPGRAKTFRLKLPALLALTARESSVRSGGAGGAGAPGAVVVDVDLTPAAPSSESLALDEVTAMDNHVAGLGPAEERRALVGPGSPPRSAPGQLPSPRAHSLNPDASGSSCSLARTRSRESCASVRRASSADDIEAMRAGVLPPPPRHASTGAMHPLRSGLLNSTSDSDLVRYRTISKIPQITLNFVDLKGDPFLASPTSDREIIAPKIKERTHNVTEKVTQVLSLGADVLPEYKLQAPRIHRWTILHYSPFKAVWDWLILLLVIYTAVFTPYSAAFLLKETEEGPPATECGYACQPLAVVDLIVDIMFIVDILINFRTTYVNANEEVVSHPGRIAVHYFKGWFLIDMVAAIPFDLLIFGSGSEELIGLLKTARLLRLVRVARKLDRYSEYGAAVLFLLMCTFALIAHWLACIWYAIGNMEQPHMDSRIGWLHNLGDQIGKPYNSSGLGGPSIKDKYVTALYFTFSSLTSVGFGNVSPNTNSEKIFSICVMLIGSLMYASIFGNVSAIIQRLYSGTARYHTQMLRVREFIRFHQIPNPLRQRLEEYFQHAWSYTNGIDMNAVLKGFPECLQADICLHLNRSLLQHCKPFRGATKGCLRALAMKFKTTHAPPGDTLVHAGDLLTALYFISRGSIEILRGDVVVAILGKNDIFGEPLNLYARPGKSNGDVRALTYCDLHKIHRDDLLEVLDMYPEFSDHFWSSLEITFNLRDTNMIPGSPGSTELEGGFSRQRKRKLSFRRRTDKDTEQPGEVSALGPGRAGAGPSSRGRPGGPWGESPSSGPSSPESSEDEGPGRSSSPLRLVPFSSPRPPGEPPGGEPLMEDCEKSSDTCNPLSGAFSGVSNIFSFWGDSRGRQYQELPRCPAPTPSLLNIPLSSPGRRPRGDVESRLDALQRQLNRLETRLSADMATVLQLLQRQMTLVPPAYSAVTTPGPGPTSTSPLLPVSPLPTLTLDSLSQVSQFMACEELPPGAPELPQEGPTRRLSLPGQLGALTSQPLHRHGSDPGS
Procedure, shortened: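 hERG channel binding assessed as displacement in an astemizole binding assay.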

Cytochrome P450 1A2 = Cytochrome P450 1A2 (Homo sapiens, UniProt P05177); test: Inhibition of CYP1A2 in human liver microsomes in presence of NADPH by LC-MS/MS analysis; type: ADME
Chain of Cytochrome P450 1A2 (P05177 whole entry, canonical isoform): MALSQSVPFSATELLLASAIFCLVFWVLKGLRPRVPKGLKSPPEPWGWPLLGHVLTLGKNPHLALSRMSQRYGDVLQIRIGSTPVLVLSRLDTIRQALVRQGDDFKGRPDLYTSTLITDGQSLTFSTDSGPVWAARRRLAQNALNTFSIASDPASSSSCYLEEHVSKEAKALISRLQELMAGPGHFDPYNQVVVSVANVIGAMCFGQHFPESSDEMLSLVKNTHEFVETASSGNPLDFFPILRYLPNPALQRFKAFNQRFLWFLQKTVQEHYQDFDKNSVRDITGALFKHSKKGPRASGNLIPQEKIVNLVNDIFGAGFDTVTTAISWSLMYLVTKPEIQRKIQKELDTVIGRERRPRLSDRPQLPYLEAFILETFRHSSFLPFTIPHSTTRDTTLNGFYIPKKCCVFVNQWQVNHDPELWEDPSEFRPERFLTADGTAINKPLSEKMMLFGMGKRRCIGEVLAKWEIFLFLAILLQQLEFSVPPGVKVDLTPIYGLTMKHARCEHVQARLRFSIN
Procedure, shortened: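 Pooled human liver microsomes. IC50 determined from isoform-specific marker activities for CYP1A2, 2A6, 2B6, 2C8, 2C9, 2C19 (mephenytoin hydroxylation) and 2E1.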

[3] = target: Alpha-2A adrenergic receptor (Homo sapiens) (UniProt P08913); settings: 1 uM
Chain of Alpha-2A adrenergic receptor (Homo sapiens) (P08913 whole entry): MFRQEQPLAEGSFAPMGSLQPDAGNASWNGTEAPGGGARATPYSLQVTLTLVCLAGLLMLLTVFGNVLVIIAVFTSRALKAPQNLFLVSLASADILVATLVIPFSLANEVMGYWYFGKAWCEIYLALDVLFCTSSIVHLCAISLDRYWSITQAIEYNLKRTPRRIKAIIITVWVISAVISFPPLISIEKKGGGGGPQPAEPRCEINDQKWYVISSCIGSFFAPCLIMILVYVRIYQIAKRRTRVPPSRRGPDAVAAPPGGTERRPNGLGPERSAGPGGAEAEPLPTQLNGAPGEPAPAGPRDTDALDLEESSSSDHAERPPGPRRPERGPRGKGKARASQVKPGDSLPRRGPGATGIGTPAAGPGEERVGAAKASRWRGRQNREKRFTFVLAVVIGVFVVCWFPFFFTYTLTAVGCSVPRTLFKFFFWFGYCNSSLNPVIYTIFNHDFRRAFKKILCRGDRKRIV

[4] = target: T1, 5-hydroxytryptamine receptor 2C (Homo sapiens) (UniProt P28335); test: Displacement of [3H]-Mesulergine from recombinant human 5-HT2C receptor expressed in HEK293 cell membranes after 180 mins by microbeta scintillation counting analysis
T1 sequence (whole entry): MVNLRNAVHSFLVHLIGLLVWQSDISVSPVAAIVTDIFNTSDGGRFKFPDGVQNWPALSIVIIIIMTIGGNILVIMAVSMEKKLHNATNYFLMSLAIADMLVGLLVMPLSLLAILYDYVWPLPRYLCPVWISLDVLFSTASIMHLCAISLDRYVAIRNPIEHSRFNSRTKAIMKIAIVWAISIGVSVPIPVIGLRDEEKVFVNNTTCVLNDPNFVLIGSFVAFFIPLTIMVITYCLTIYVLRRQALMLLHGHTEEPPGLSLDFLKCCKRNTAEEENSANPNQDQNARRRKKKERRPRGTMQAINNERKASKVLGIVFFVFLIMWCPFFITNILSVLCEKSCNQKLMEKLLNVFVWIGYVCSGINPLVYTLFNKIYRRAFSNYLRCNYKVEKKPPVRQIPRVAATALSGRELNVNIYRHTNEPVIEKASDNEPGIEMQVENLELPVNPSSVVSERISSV

Hepatocyte = test: Induction of CYP1A2 mRNA expression in human hepatocytes at 0.01 to 1 uM after 3 days by qRT-PCR analysis; type: ADME, cell-based; settings: 72 h; procedure, shortened: as §1
[5] = Oral bioavailability in Wistar rat at 10 mg/kg by LC-MS/MS analysis; type: ADME, organism-based; settings: Wistar, in vivo

Chain of Cytochrome P450 3A4 (P08684 whole entry): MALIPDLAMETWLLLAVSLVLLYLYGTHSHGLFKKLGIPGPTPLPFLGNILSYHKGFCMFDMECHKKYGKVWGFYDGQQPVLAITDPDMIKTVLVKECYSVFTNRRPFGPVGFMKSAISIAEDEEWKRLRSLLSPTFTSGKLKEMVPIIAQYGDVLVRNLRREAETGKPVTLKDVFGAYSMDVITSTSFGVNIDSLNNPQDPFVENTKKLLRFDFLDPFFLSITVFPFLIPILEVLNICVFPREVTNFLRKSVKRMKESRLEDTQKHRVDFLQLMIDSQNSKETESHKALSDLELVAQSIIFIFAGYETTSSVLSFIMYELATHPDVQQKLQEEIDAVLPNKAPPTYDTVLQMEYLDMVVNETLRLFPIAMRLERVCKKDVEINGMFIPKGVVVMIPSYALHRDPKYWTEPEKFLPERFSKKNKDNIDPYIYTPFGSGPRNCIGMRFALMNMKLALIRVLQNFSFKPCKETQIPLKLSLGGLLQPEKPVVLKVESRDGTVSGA

- Activity (Cytochrome P450 3A4): Not Active
- clearance [1]: 53 mL/min/kg
- pIC50 (Cytochrome P450 1A2): < 5.00
- inhibition [3]: > 50%
- Activity [4]: inactive
- bioavailability [5]: 24.9%
Compound: COc1ccc2c(c1)c(CN1CCN(C)CC1)cn2S(=O)(=O)c1ccccc1Br.CS(=O)(=O)O.O
- inhibition (INH) [2]: Not Active
- Activity (Hepatocyte): Non-Toxic
